One data set has as its system Candida albicans. The data set is described as follows: Antimicrobial activity against Candida albicans assessed as inhibition of microbial growth at 0.03125 to 0.5 mg/ml measured every 20 mins for 24 hrs by spectrophotometry. The class given is functional, organism-based. The procedure, abridged:
(§1)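 Broth microdilution: colony suspensions grown overnight at 37°C with shaking, standardised to McFarland 0.5, inoculated at final 5 × 10^5 cfu mL^-1 into nutrient broth holding serially diluted test solution. Rifampicin (61 µM) as control; untreated wells included. 37°C, 300 rpm shaking, OD600 read every 20 min over 24 h.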

Another data set has as its system Staphylococcus aureus. The data set is described as follows: Antimicrobial activity against Staphylococcus aureus assessed as inhibition of microbial growth at 0.03125 to 0.5 mg/ml measured every 20 mins for 24 hrs by spectrophotometry. The class given is functional, organism-based. The procedure, abridged:
as §1

Data set [1] deals with Schistosoma mansoni. As to the kind of experiment: Antischistosomal activity against schistosomula larval stage of Schistosoma mansoni assessed as effect on motility at 10 uM after 24 hrs. In kind it is functional, organism-based. The method in brief:
(§2)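 24 h cultured, mechanically transformed S. mansoni schistosomula (~120/well) in Basch medium, exposed to compound at 10 µM final (DMSO stock 1.6 mM) in 384-well format; DMSO and auranofin controls, 16 wells each. Incubated 24 h, 37°C, 5% CO2, then high-content imaging scored motility and phenotype.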

The subject of the next data set is Pseudomonas aeruginosa. The data set is described as follows: Antimicrobial activity against Pseudomonas aeruginosa assessed as inhibition of microbial growth at 0.03125 to 0.5 mg/ml measured every 20 mins for 24 hrs by spectrophotometry. In kind it is functional, organism-based. The procedure, abridged: as §1
Data set [2] concerns Escherichia coli. As to the kind of experiment: Antimicrobial activity against Escherichia coli assessed as inhibition of microbial growth at 0.03125 to 0.5 mg/ml measured every 20 mins for 24 hrs by spectrophotometry. In kind it is functional, organism-based. The method in brief: as §1
In data set [3] the test system is Schistosoma mansoni. As to the kind of experiment: Antischistosomal activity against schistosomula larval stage of Schistosoma mansoni assessed as effect on phenotype at 10 uM after 24 hrs. The class given is functional, organism-based. The method in brief:
as §2

In data set [4] the test system is Mycolicibacterium smegmatis. The data set is described as follows: Antimicrobial activity against Mycobacterium smegmatis assessed as inhibition of microbial growth at 0.03125 to 0.5 mg/ml measured every 20 mins for 24 hrs by spectrophotometry. In kind it is functional, organism-based. The method in brief:
as §1

For the next data set, the system named is HepG2. The data set is described as follows: Cytotoxicity against human HepG2 at <200 uM after 20 hrs by MTT assay. The following applies: hepg2, 20 h. The class given is cell-based. The procedure, abridged:
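HepG2 seeded 2.0 × 10^4/well in modified BME with 10% FBS, L-Gln, non-essential amino acids and antibiotic/antimycotic; 24 h at 37°C, 5% CO2 before dosing at 100-0.01 µM final. After 20 h, MTT added for 4 h; formazan dissolved in DMSO:isopropanol (1:1), A570 read. 1% DMSO and 1% Triton X-100 controls; blank-corrected; three data sets.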
In general terms: Tetrazolium assays rely on reduction of a dye to a coloured formazan, in cell work by metabolically active cells.

For data set [5], the system named is Escherichia coli. The data set is described as follows: Growth stimulation of Escherichia coli at >100 uM measured every 20 mins for 24 hrs by spectrophotometry. The class given is organism-based. The method in brief: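 E. coli in nutrient broth with serially diluted compound, final inoculum 5 × 10^5 cfu mL^-1. Incubated 37°C with 300 rpm shaking, OD600 read every 20 min for 24 h. Data given as OD600 percentage of no-drug control wells, mean ± error.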

The values that follow come from ChEMBL document CHEMBL4190206, “Neoclerodane Diterpenoids from Reehal Fatima, Teucrium yemense” (J Nat Prod, 2017).

Calls of active or inactive are those of the source. The rule behind the calls is not given here.

Regarding `CC(=O)OC[C@]1(CCC2=CC(O)OC2=O)[C@H](C)C[C@H](O)[C@]2(COC(C)=O)[C@@H]1CC[C@H](O)[C@]21CO1` (stereo partly drawn), the outcome in the data set on Candida albicans, with Staphylococcus aureus, in the data set with Schistosoma mansoni [1], in the data set with Pseudomonas aeruginosa, with Escherichia coli [2] and with Schistosoma mansoni [3] was inactive. The outcome in data set [4] was inactive. In addition, the Activity entry in the data set on HepG2 is reported as “Non-Toxic”; with Escherichia coli [5], “Dose-dependent effect”.
As to `CC(=O)OC[C@@]12[C@@H]3CC[C@H](O)[C@]1(O)CO[C@]2(O)C[C@@H](C)[C@]31C[C@@H](c2ccoc2)OC1=O`, the outcome with Candida albicans, in the data set on Staphylococcus aureus, in the data set on Schistosoma mansoni [1], with Pseudomonas aeruginosa, with Escherichia coli [2] and in the data set with Schistosoma mansoni [3] was inactive. Moreover, the result in [4] was inactive. In addition, the Activity entry in the data set on HepG2 is “Non-Toxic”.
As to `C[C@@H]1CC(=O)[C@@H]2[C@H](CC[C@H](O)[C@]2(O)COC(=O)c2ccc(O)cc2)[C@@]12C[C@@H](c1ccoc1)OC2=O`, the outcome in the data set on Candida albicans, with Staphylococcus aureus, with Schistosoma mansoni [1], in the data set on Pseudomonas aeruginosa, in the data set on Escherichia coli [2] and in the data set with Schistosoma mansoni [3] was inactive. Also, in [4], the result was inactive. For the same molecule, in the data set with HepG2, the Activity entry is on record as “Non-Toxic”.
On to `CC(=O)OC[C@]1(CC(O)c2ccoc2)[C@H](C)C[C@H](O)[C@]2(COC(C)=O)[C@@H]1CC[C@H](O)[C@]21CO1` (stereo partly drawn), for which the result with Candida albicans, with Staphylococcus aureus, in the data set with Schistosoma mansoni [1], with Pseudomonas aeruginosa, with Escherichia coli [2] and in the data set on Schistosoma mansoni [3] was inactive. Moreover, the result in data set [4] was inactive. In addition, the Activity result in the data set on HepG2 is “Non-Toxic”; in the data set with Escherichia coli [5], “Dose-dependent effect”.
As to `C[C@@H]1C[C@H](O)[C@]23CO[C@](O)(CC[C@@H]2[C@@]12C[C@@H](c1ccoc1)OC2=O)[C@@H]3CO`, the result in the data set with Candida albicans, in the data set on Staphylococcus aureus, in the data set with Schistosoma mansoni [1], in the data set with Pseudomonas aeruginosa, with Escherichia coli [2] and with Schistosoma mansoni [3] was inactive. Besides, the outcome in [4] was inactive. Besides, the Activity result in the data set on HepG2 is recorded as “Non-Toxic”.
As for `C[C@@H]1C[C@@]2(O)OC[C@@]3(O)[C@@H](O)CC[C@@H]4[C@]1(CC(O)c1ccoc1)C(=O)OC[C@]423` (stereo partly drawn), the outcome with Candida albicans, in the data set on Staphylococcus aureus, in the data set with Schistosoma mansoni [1], in the data set on Pseudomonas aeruginosa, with Escherichia coli [2] and in the data set on Schistosoma mansoni [3] was inactive. Besides, the outcome in data set [4] was inactive. Further, the Activity entry with HepG2 is given as “Non-Toxic”.
As for `C[C@@H]1C[C@@]2(O)OC[C@]3(O)[C@H]2[C@H](CC[C@@H]3O)[C@@]12C[C@@H](c1ccoc1)OC2=O`, the outcome in the data set on Candida albicans, in the data set with Staphylococcus aureus, with Schistosoma mansoni [1], with Pseudomonas aeruginosa, in the data set with Escherichia coli [2] and in the data set with Schistosoma mansoni [3] was inactive. For the same molecule, in data set [4], the outcome was inactive. Also, in the data set on HepG2, the Activity result was “Non-Toxic”.
